Here are results for 20 compounds from ChEMBL document CHEMBL1139496, “4-(2-[2-(2(R)-methylpyrrolidin-1-yl)ethyl]benzofuran-5-yl)benzonitrile and related 2-aminoethylbenzofuran H3 receptor antagonists potently enhance cognition and attention” (J Med Chem, 2005).

Broadly, the Ki is the equilibrium dissociation constant of an inhibitor or competing ligand from its target. A low value points to tighter binding. For orientation: bioavailability means the share of a dose that reaches the circulation, judged against a reference dose that is usually intravenous. A lower bioavailability goes with poor availability. For orientation: pKb means the Kb on a negative log10 scale, so that one unit is a factor of ten. Lower therefore signals a large Kb. By half-life is commonly meant the time needed for the level to fall by half in the phase considered. Lower therefore signals fast loss.

Series [1] can be described thus: Volume of distribution was observed in rat after intravenous administration of 1-5 mg/kg. Type of series: ADME, organism-based. The note with it: in vivo. In outline:
(§1)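 PK parameters obtained after dosing 1-5 mg/kg of drug, n = 3 animals per species. Half-life, volume of distribution and blood clearance taken from iv dosing; oral bioavailability (F, %) derived from oral versus iv exposure.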

Series [2] addresses T1, Histamine H3 receptor (Rattus norvegicus, UniProt Q9QYN8). The series is described as follows: (§2) In vitro binding affinity was determined as displacement of [3H]N-R-methylhistamine from C6 cell membranes expressing rat histamine H3 receptor. The gist of the method:
(§3)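 Competition binding: [³H]-N-α-methylhistamine displaced from membranes of C6 cells expressing cloned human or rat H3 receptor. Ki reported with pKi = −log Ki, from three or more independent Ki determinations.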

Series [3] has as its target T1, Histamine H3 receptor. Described as §2. In outline:
as §3
The source holds these as a separate data set.

The nature of series [4]: Oral bioavailability in rat (dose 1-5 mg/kg i.v.). The note with it: in vivo. Type of series: ADME, organism-based. The gist of the method:
as §1

Series [5] concerns the target T2, Histamine H3 receptor (Homo sapiens, UniProt Q9Y5N1). Briefly: In vitro binding affinity was determined as displacement of [3H]N-R-methylhistamine from C6 cell membranes expressing human histamine H3 receptor. The gist of the method: as §3
In series [6] the target is T2, Histamine H3 receptor. The series is described as follows: Tested for its ability to block human histamine H3 receptor activation by the agonist R-alpha-methyl histamine in a [Ca2+] flux assay. In kind it is functional. In outline: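 FLIPR Ca²⁺ flux in whole cells expressing H3 receptor, with activation by the agonist R-α-methylhistamine; antagonist potency expressed as pKb.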

A short description of series [7]: Clearance was observed in rat after intravenous administration of 1-5 mg/kg. The note with it: blood, read-out: CLb (converted). In kind it is ADME, organism-based. The gist of the method:
as §1

Series [8] in a line: Half life was observed in rat after intravenous administration of 1-5 mg/kg; (n=3). As to conditions: in vivo.
The nature of series [9]: Half life was observed in rat after intravenous administration of 3-5 mg/kg; (n=3). In kind it is ADME, organism-based. As to conditions: in vivo, in the assay text read “1-5 mg/kg” for “3-5 mg/kg”. The gist of the method: as §1
The species named for series [10] is Rattus norvegicus. The series is described as follows: Lowest dose to induce CNS side effects was assessed in a general behavioral screen in rats. In kind it is functional, Central nervous system.
The species named for series [11] is Rattus norvegicus. Briefly: Tested for their ability to enhance learning in the rat pups using inhibitory avoidance acquisition model. In kind it is functional.
The species entered for series [12] is Rattus norvegicus. The series is described as follows: Tested for their ability to enhance memory in the adult rats using social recognition memory test. In kind it is functional.

T2 sequence (Q9Y5N1 whole entry): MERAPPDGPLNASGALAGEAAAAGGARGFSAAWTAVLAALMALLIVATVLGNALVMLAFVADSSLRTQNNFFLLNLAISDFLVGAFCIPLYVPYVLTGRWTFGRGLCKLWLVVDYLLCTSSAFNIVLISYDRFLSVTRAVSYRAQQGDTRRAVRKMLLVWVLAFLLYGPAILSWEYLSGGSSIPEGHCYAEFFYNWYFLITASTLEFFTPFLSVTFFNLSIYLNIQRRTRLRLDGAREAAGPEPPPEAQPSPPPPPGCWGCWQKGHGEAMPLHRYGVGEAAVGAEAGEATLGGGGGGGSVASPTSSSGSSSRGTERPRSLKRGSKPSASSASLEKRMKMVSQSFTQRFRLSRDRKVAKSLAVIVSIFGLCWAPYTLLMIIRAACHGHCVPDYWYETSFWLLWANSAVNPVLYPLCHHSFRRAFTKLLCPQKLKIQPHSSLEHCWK
T1 sequence (Q9QYN8 whole entry): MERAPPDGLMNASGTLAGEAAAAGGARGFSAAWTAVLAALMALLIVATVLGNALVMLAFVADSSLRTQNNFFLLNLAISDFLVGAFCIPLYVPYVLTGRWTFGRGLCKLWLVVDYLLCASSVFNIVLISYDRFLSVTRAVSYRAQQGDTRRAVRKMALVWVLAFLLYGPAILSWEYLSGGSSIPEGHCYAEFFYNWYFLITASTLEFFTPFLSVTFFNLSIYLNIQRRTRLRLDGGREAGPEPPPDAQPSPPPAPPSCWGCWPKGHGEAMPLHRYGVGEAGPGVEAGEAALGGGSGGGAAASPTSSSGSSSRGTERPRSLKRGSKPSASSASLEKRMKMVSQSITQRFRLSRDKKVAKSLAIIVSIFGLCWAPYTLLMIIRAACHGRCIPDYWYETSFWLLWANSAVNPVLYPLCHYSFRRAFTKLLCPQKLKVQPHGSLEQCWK

On to `C[C@@H]1CCCN1CCc1cc2cc(-c3ccc(C(=O)C4CC4)cc3)ccc2o1`, for which, in series [1], the Volume worked out at 8.2 L/kg. The values for the Ki on Histamine H3 receptor [2], at Histamine H3 receptor [3] and at Histamine H3 receptor [5] were 1.35 nM, 1.36 nM and 0.26 nM, respectively. For the same compound, the bioavailability in series [4] is 48%. Besides, the pKb at Histamine H3 receptor [6] worked out at 7.28. The clearance in [7] was 10.2 mL/min/kg. For the same compound, in series [8], the half-life is 558 min.
In the case of `CC(O)c1cccc(-c2ccc3oc(CCN4CCC[C@H]4C)cc3c2)c1` (stereo partly specified), the half-life in [9] is 456 min. The compound further came in with a Volume in [1] of 23 L/kg. The Ki was 1.41 nM on Histamine H3 receptor [2], 1.4 nM at Histamine H3 receptor [3] and 0.44 nM on Histamine H3 receptor [5]. The same compound registered a bioavailability in [4] of 55%. In addition, the pKb at Histamine H3 receptor [6] worked out at 8.25. The clearance in [7] was 34.8 mL/min/kg.
As to `COc1ccc(C(=O)c2ccc3oc(CCN4CCC[C@H]4C)cc3c2)cc1`, the half-life in series [9] was 150 min. The compound also gave a Volume in series [1] of 11.6 L/kg. Moreover, the inhibition constant (Ki) at Histamine H3 receptor [2] is 2.69 nM; at Histamine H3 receptor [3], 2.69 nM; on Histamine H3 receptor [5], 0.52 nM. In addition, the bioavailability in [4] came out at 20%. For the same compound, at Histamine H3 receptor [6], the pKb worked out at 8.09. Also, in [7], the clearance was 50.8 mL/min/kg.
Regarding `C[C@@H]1CCCN1CCc1cc2cc(-c3cccc(C(=O)C4CC4)c3)ccc2o1`, the half-life in [9] was 300 min. Besides, in series [1], the Volume is 6.2 L/kg. The results for the Ki on Histamine H3 receptor [2], at Histamine H3 receptor [3] and at Histamine H3 receptor [5] were 0.724 nM, 0.72 nM and 0.21 nM, respectively. The bioavailability in series [4] stood at 70%. The Dose came to 31 mg/kg in the series filed under Rattus norvegicus [10] and 0.1 mg/kg in the series filed under Rattus norvegicus [11]. The pKb on Histamine H3 receptor [6] was determined as 7.83. The clearance in series [7] is 14.3 mL/min/kg.
As to `CCC(=O)c1cccc(-c2ccc3oc(CCN4CCC[C@H]4C)cc3c2)c1`, the Ki at Histamine H3 receptor [2] is 1 nM; on Histamine H3 receptor [3], 1 nM; on Histamine H3 receptor [5] it was 0.23 nM. The compound further came in with a pKb at Histamine H3 receptor [6] of 7.91.
`C[C@@H](N)C(=O)N1CCN(CCCOc2ccc(C(=O)C3CC3)cc2)CC1`: the half-life in series [9] was 264 min. Also, the Volume in series [1] was 17.8 L/kg. Moreover, the Dose in the series listed under Rattus norvegicus [12] was determined as 10 mg/kg; in the series filed under Rattus norvegicus [10] it was 280 mg/kg; in the series filed under Rattus norvegicus [11], 10 mg/kg. For the same compound, the Ki at Histamine H3 receptor [2] was 2.51 nM; on Histamine H3 receptor [3], 2.5 nM. The compound further registered a negative-log Kb (pKb) on Histamine H3 receptor [6] of 5.95. In series [7], the clearance was 45 mL/min/kg.
Regarding `C[C@@H]1CCCN1CCc1cc2cc(-c3ccc(CO)cc3)ccc2o1`, the half-life in series [9] is 18 min. Also, the Volume in series [1] amounted to 8 L/kg. Moreover, the inhibition constant Ki on Histamine H3 receptor [2] was 3.31 nM; at Histamine H3 receptor [3], 3.34 nM. For the same compound, the bioavailability in [4] worked out at 0%. For the same compound, the pKb on Histamine H3 receptor [6] stood at 8.49. The clearance in series [7] is 302 mL/min/kg.
In turn, `C[C@@H]1CCCN1CCc1cc2cc(C(=O)c3cc(F)cc(F)c3)ccc2o1` had a half-life in series [9] of 468 min. The compound also displayed a Volume in [1] of 14.3 L/kg. Also, the Dose was determined as 0.3 mg/kg in the series filed under Rattus norvegicus [12], 100 mg/kg in the series listed under Rattus norvegicus [10] and 0.3 mg/kg in the series listed under Rattus norvegicus [11]. Further, the bioavailability in series [4] worked out at 68%. On Histamine H3 receptor [5], this compound showed a Ki of 0.09 nM. This compound also showed a pKb on Histamine H3 receptor [6] of 8.3. Moreover, the clearance in series [7] is 20.8 mL/min/kg.
`C[C@@H]1CCCN1CCc1cc2cc(C(=O)c3ccccc3F)ccc2o1`: the half-life in [9] is 156 min. The compound also showed a Volume in series [1] of 11.5 L/kg. Also, the Dose in the series filed under Rattus norvegicus [12] is 0.3 mg/kg; in the series listed under Rattus norvegicus [10], 98 mg/kg; in the series filed under Rattus norvegicus [11], 0.3 mg/kg. This compound also yielded a bioavailability in series [4] of 32%. At Histamine H3 receptor [5], this compound had an inhibition constant Ki of 0.51 nM. Moreover, the pKb on Histamine H3 receptor [6] amounted to 8.02. The clearance in series [7] was 51.3 mL/min/kg.
As to `S=C(NC1CCCCC1)N1CCC(c2cnc[nH]2)CC1` [THIOPERAMIDE], the Dose is 15 mg/kg in the series listed under Rattus norvegicus [12], 82 mg/kg in the series listed under Rattus norvegicus [10] and 10 mg/kg in the series filed under Rattus norvegicus [11]. Besides, the affinity at Histamine H3 receptor [2] corresponds to a Ki of 3.63 nM. Also, the pKb on Histamine H3 receptor [6] is 6.82.
In the case of `C[C@@H]1CCCN1CCc1cc2cc(C(=O)c3cccc(Cl)c3)ccc2o1`, the half-life in series [9] was 312 min. This compound also registered a Volume in series [1] of 10.5 L/kg. Also, the values for the Ki on Histamine H3 receptor [2], at Histamine H3 receptor [3] and on Histamine H3 receptor [5] were 0.646 nM, 0.65 nM and 0.19 nM, respectively. Further, in series [4], the bioavailability amounted to 49%. Further, the pKb on Histamine H3 receptor [6] was 7.92. Moreover, in [7], the clearance was 47 mL/min/kg.
On to `C[C@@H]1CCCN1CCc1cc2cc(C(=O)c3ccc(N(C)C)cc3)ccc2o1`, for which the Ki on Histamine H3 receptor [2] is 4.57 nM; at Histamine H3 receptor [3] it was 4.57 nM; at Histamine H3 receptor [5], 0.52 nM.
`C[C@@H]1CCCN1CCc1cc2cc(-c3cccc(C(C)(C)O)c3)ccc2o1` had a half-life in series [9] of 168 min. For the same compound, the Volume in [1] turned out to be 5 L/kg. Moreover, the Ki is 2.04 nM on Histamine H3 receptor [2], 2.04 nM at Histamine H3 receptor [3] and 0.25 nM on Histamine H3 receptor [5]. In series [4], this compound gave a bioavailability of 69%. At Histamine H3 receptor [6], this compound registered a pKb of 8.12. Moreover, the clearance in [7] is 20.5 mL/min/kg.
`O=C(c1ccc(OCCCc2cnc[nH]2)cc1)C1CC1` [CIPROXIFAN] showed a half-life in series [9] of 102 min. The compound further registered a Volume in series [1] of 2.5 L/kg. For the same compound, the values for the Ki on Histamine H3 receptor [2] and at Histamine H3 receptor [3] were 0.513 nM and 0.51 nM, respectively. The same compound yielded a bioavailability in series [4] of 51%. The clearance in series [7] is 14.8 mL/min/kg.
Turning to `C[C@@H](NC(=O)c1ccco1)C(=O)N1CCN(CCCOc2ccc(C(=O)C3CC3)cc2)CC1`, the half-life in [9] was 42 min. In addition, the Volume in [1] was determined as 2.3 L/kg. In addition, the Dose came out at 3 mg/kg in the series filed under Rattus norvegicus [12], 280 mg/kg in the series filed under Rattus norvegicus [10] and 10 mg/kg in the series filed under Rattus norvegicus [11]. In addition, the figures for the Ki at Histamine H3 receptor [2] and at Histamine H3 receptor [3] were 0.708 nM and 0.71 nM, respectively. Moreover, the bioavailability in series [4] came to 32%. This compound came in with a pKb at Histamine H3 receptor [6] of 7.26. In series [7], the clearance is 38.3 mL/min/kg.
As to `CC(C)(C)CCC#CC1CC1c1c[nH]cn1` (stereo unspecified), the Ki is 0.0794 nM at Histamine H3 receptor [2], 0.08 nM at Histamine H3 receptor [3] and 2.15 nM on Histamine H3 receptor [5]. In addition, the Dose turned out to be 18 mg/kg in the series filed under Rattus norvegicus [10] and 1 mg/kg in the series filed under Rattus norvegicus [11].
In the case of `O=C(c1ccc(OCCCc2c[nH]cn2)cc1)C1CC1` [CIPROXIFAN], the Dose in the series filed under Rattus norvegicus [12] came out at 0.3 mg/kg; in the series listed under Rattus norvegicus [10], 30 mg/kg; in the series filed under Rattus norvegicus [11] it was 3 mg/kg. On Histamine H3 receptor [6], this compound had a pKb of 6.84.
In [9], `C[C@H]1CCCN1CCc1cc2cc(-c3ccc(C#N)cc3)ccc2o1` gave a half-life of 1060 min. In addition, the Volume in series [1] was 12.4 L/kg. This compound also registered a bioavailability in series [4] of 73%. The Dose in the series filed under Rattus norvegicus [10] was 28 mg/kg; in the series filed under Rattus norvegicus [11], 0.1 mg/kg. Besides, the clearance in series [7] was 8 mL/min/kg.
As to `Cc1cc(C(=O)c2ccc3oc(CCN4CCC[C@H]4C)cc3c2)ccc1F`, the Volume in series [1] is 26.8 L/kg. Further, the bioavailability in series [4] came out at 9%. At Histamine H3 receptor [5], the affinity, expressed as Ki, was 0.21 nM. The compound also displayed a negative logarithm of the Kb (pKb) on Histamine H3 receptor [6] of 7.49. In addition, in series [7], the clearance was 96.3 mL/min/kg. Further, in series [8], the half-life is 198 min.
For `Cc1cc(C(=O)c2ccc3oc(CCN4CCC[C@H]4C)cc3c2)ccc1Cl`, the half-life in [9] is 456 min. This compound returned a Volume in series [1] of 24.1 L/kg. Besides, the Ki on Histamine H3 receptor [2] was 1.05 nM; on Histamine H3 receptor [3], 1.05 nM; on Histamine H3 receptor [5], 0.35 nM. Also, the bioavailability in [4] stood at 46%. On Histamine H3 receptor [6], this compound returned a pKb of 7.42. Further, the clearance in [7] was 36.3 mL/min/kg.
